From ChEMBL document CHEMBL4014355 (J Med Chem, 2017) come the findings set out here.

Structures are written as SMILES. Bridge positions count the residues as written; N and C are the ends. Square brackets hold non-standard residues; d marks the D form. Peptide text beside a SMILES is read from it. * marks the point of attachment. Arg(Me2s) = CN=C(NC)NCCC[C@H](N)C(=O)O; Arg(Me) = CNC(=N)NCCC[C@H](N)C(=O)O; d(αMeK) = C[C@@](N)(CCCCN)C(=O)O; dPhg = N[C@@H](C(=O)O)c1ccccc1; dOrn = NCCC[C@@H](N)C(=O)O; dDab = NCC[C@@H](N)C(=O)O; Isobutyryl = CC(C)C(=O)*; dDap = NC[C@@H](N)C(=O)O; Abu = CC[C@H](N)C(=O)O Where only a bound is given, the exact number is not on record here.

One data set has as its system HL-60. Description: Cytotoxicity against human HL60 cells lacking MLL translocation assessed as cell growth inhibition after 4 days by WST8 assay. Type of data set: cell-based. The following applies: HL-60, 96 h. The method, boiled down:
(§1)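 Cells (MOLM-13 with MLL-AF9, MV4-11 with MLL-AF4, HL-60 with no MLL fusion) seeded at 1 × 10^4 cells/well and exposed to a range of inhibitor concentrations for 4 days, with 0.2% DMSO final in the medium. Viability was read by WST-8 kit. Three independent experiments, each in triplicate.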
(In general: Tetrazolium dyes change colour on reduction, which living cells bring about.)

For the next data set, the system named is MOLM-13. Description: Cytotoxicity against human MOLM13 cells harboring MLL-AF9 fusion protein assessed as cell growth inhibition after 4 days by WST8 assay. Format: functional, cell-based. The following applies: MOLM-13, 96 h. The essentials:
as §1

For data set [1], the target named is MLL1-ASH2L/RbBP5/WDR5/DPY30 (Homo sapiens, UniProt P61964). Put plainly: Inhibition of human N-terminal GST-tagged MLL1 (3735 to 3973 residues) interaction with human full length N-terminal 6xHis-tagged ASH2L/N-terminal 6xHis-tagged human full length RbBP5/human N-terminal 6xHis-tagged WDR5/human full length N-terminal 6xHis-tagged DPY30 assessed as decrease in H3K4me1-2 methylation preincubated for 30 mins followed by SAM/nucleosome mixture addition measured after 120 mins in absence of light by AlphaLISA assay. Type of data set: protein assay. Background: In Alpha technology, singlet oxygen from a donor bead excites a nearby acceptor bead.

Data set [2] in a line: Inhibition of 5-FAM tracer binding to WDR5 delta23 mutant (24 to 334 residues) (unknown origin) expressed in Escherichia coli Rosetta 2 (DE3) cells after 3 hrs by fluorescence polarization assay. Further details: species or system Homo sapiens. A general note: Fluorescence polarisation rises when a labelled molecule tumbles more slowly, as on binding a larger partner.
In another data set the test system is MV4-11. Put plainly: Cytotoxicity against human MV4-11 cells harboring MLL-AF4 fusion protein assessed as cell growth inhibition after 4 days by WST8 assay. Conditions: MV4-11, 96 h. Format: functional, cell-based. The essentials: as §1
Data set [3] can be described thus: Selectivity ratio of IC50 for human HL60 cells lacking MLL translocation to IC50 for human MV4-11 cells harboring MLL-AF4 fusion protein.
Data set [4] can be described thus: Half life in mouse microsomes. Format: ADME, Microsome.
A short description of data set [5]: Half life in rat microsomes. Type of data set: ADME, Microsome.
The nature of data set [6]: Half life in human microsomes. Format: ADME, Microsome.
Data set [7] in a line: Selectivity ratio of IC50 for human HL60 cells lacking MLL translocation to IC50 for human MOLM13 cells harboring MLL-AF9 fusion protein.

The term IC50 denotes the concentration needed to halve the response being measured. By Ki is commonly meant a dissociation constant, usually derived from enzyme kinetics or from competition with a known ligand. A high value points to lower affinity. On to `CC[C@@H]1NC(=O)[C@H](CCCNC(=N)N)NC(=O)[C@H](NC(=O)C(C)C)CCCCNC(=O)[C@@H](c2ccccc2)NC1=O` (Isobutyryl-[dK]R[Abu][dPhg]; lactam 1-C), for which the IC50 with HL-60 is more than 100 µM; with MOLM-13, more than 100 µM; in data set [1], more than 10 µM; in [2], 0.298 µM; in the data set with MV4-11, more than 100 µM. The inhibition constant Ki in [2] came to 0.0603 µM.

Consider `CC[C@@H]1NC(=O)[C@H](CCCNC(=N)N)NC(=O)[C@](C)(NC(=O)C(C)C)CCCCCNC(=O)[C@@H](c2ccccc2)NC1=O`, for which the 50% inhibitory concentration (IC50) with HL-60 was more than 100 µM; in the data set on MOLM-13, 37.6 µM; in [1] it was 1.53 µM; in data set [2], 0.0026 µM; in the data set with MV4-11 it was 15.1 µM. Also, in data set [2], the Ki is less than 0.001 µM.

On to `CC[C@@H]1NC(=O)[C@H](CCCNC(=N)NC)NC(=O)[C@](C)(NC(=O)C(C)C)CCNC(=O)[C@H](c2ccccc2)NC1=O`, for which the IC50 with MOLM-13 was 14.3 µM; in [1], 0.477 µM; in data set [2] it was 0.002 µM; in the data set with MV4-11, 35 µM. The compound further yielded a Ki in data set [2] of less than 0.001 µM.

Turning to `CC[C@@H]1NC(=O)[C@H](CCCNC(=N)N)NC(=O)[C@H](NC(=O)C(C)C)CNC(=O)[C@@H](c2ccccc2)NC1=O` (Isobutyryl-[dDap]R[Abu][dPhg]; lactam 1-C), the IC50 in [1] was more than 10 µM. In data set [2], this compound came in with an IC50 of 1.19 µM and an inhibitory constant (Ki) of 0.242 µM.

Take `CC[C@@H]1NC(=O)[C@H](CCCNC(=N)N)NC(=O)[C@H](NC(=O)C(C)C)CCCNC(=O)[C@@H](c2ccccc2)NC1=O` (Isobutyryl-[dOrn]R[Abu][dPhg]; lactam 1-C): the IC50 with HL-60 was more than 100 µM; in the data set with MOLM-13, more than 100 µM; in data set [1], more than 10 µM; in data set [2] it was 0.164 µM; in the data set with MV4-11, more than 100 µM. The same compound yielded a Ki in data set [2] of 0.0329 µM.

Broadly, the half-life is the time needed for the level to fall by half in the phase considered. A higher half-life goes with slow decline. Take `CC[C@@H]1NC(=O)[C@H](CCCNC(=N)N)NC(=O)[C@](C)(NC(=O)C(C)C)CCNC(=O)[C@@H](c2ccccc2)NC1=O.O=C(O)C(F)(F)F`: the IC50 in the data set with HL-60 amounted to 17.4 µM; in the data set with MOLM-13, 0.28 µM; in [1] it was 0.0126 µM; in data set [2], 0.00108 µM; in the data set with MV4-11 it was 0.46 µM. The “Ratio IC50” value in [3] and in data set [7] was more than 30 each time. The half-life in [4], in [5] and in [6] was more than 1 h in each case. The Ki in data set [2] was less than 0.001 µM.

For `CC[C@H]1NC(=O)[C@@H](CCCNC(=N)N)NC(=O)[C@@](C)(NC(=O)C(C)C)CCCCNC(=O)[C@H](c2ccccc2)NC1=O`, the IC50 in the data set with HL-60, with MOLM-13 and in the data set with MV4-11 was more than 100 µM throughout.

As to `CC[C@@H]1NC(=O)[C@H](CCCNC(=N)N)NC(=O)[C@](C)(NC(=O)C(C)C)CCCCNC(=O)[C@@H](c2ccccc2)NC1=O.O=C(O)C(F)(F)F`, the concentration for half-maximal inhibition (IC50) in the data set with HL-60 was more than 100 µM. For the same compound, the half-life in [4], in data set [5] and in [6] was more than 1 h in each case.

On to `CCC(CC)(NC(=O)C(C)C)C(=O)N[C@@H](CCCNC(=N)N)C(=O)NC1(C(=O)NC(c2ccccc2)c2ccccc2)CCCC1`, for which the half-life in data set [4] was determined as 0.733 h; in [5], 0.567 h; in [6], 0.0667 h.

Turning to `CC[C@@H]1NC(=O)[C@H](CCCNC(=N)N)NC(=O)[C@](C)(NC(=O)C(C)C)CCCCN(C)C(=O)[C@@H](c2ccc(Cl)cc2)NC1=O.O=C(O)C(F)(F)F`, the IC50 in data set [1] was determined as 0.124 µM; in data set [2] it was 0.0015 µM. The half-life in data set [4], in data set [5] and in data set [6] was more than 1 h each time. The same compound returned a Ki in data set [2] of less than 0.001 µM.

Regarding `CC[C@@H]1NC(=O)[C@H](CCCNC(=N)N)NC(=O)[C@H](NC(=O)C(C)C)CCNC(=O)[C@@H](c2ccccc2)NC1=O` (Isobutyryl-[dDab]R[Abu][dPhg]; lactam 1-C), the concentration for half-maximal inhibition (IC50) with HL-60 was more than 100 µM; in the data set on MOLM-13 it was 42.8 µM; in data set [1] it was 1.8 µM; in data set [2], 0.0062 µM; with MV4-11, 43.4 µM. For the same compound, in [2], the Ki was found to be 0.0008 µM.

For `CC[C@@H]1NC(=O)[C@H](CCCN/C(=N/C)NC)NC(=O)[C@](C)(NC(=O)C(C)C)CCCCNC(=O)[C@@H](c2ccccc2)NC1=O` (Isobutyryl-[d(αMeK)][Arg(Me2s)][Abu][dPhg]; lactam 1-C), the 50% inhibitory concentration (IC50) in the data set on HL-60 came out at 84.8 µM; in the data set with MOLM-13 it was 31.5 µM; in data set [1], 1.26 µM; in data set [2] it was 0.0024 µM; in the data set on MV4-11 it was 15.2 µM. Besides, in data set [2], the Ki was less than 0.001 µM.

As to `CC[C@@H]1NC(=O)[C@H](CCCNC(=N)N)NC(=O)[C@](C)(NC(=O)C(C)C)CCCCN(C)C(=O)[C@@H](c2ccccc2)NC1=O.O=C(O)C(F)(F)F`, the figures for the IC50 in data set [1] and in [2] were 0.19 µM and 0.0016 µM, respectively. The half-life in data set [4], in data set [5] and in data set [6] was more than 1 h each time. This compound came in with a Ki in data set [2] of less than 0.001 µM.

`CC[C@@H]1NC(=O)[C@H](CCCNC(=N)N)NC(=O)[C@](C)(NC(=O)C(C)C)CCCNC(=O)[C@@H](c2ccccc2)NC1=O.O=C(O)C(F)(F)F`: the IC50 in the data set on HL-60 came to 46.8 µM; in the data set on MOLM-13, 1.28 µM; in data set [1], 0.0848 µM; in data set [2], 0.00097 µM; in the data set with MV4-11, 1.29 µM. For the same compound, the “Ratio IC50” value in [3] and in data set [7] was more than 30 in each case. Also, the half-life in data set [4], in data set [5] and in data set [6] was more than 1 h in each case. The Ki in [2] was less than 0.001 µM.

As to `CC[C@@H]1NC(=O)[C@H](CCCNC(=N)NC)NC(=O)[C@](C)(NC(=O)C(C)C)CCCCNC(=O)[C@@H](c2ccccc2)NC1=O` (Isobutyryl-[d(αMeK)][Arg(Me)][Abu][dPhg]; lactam 1-C), the IC50 was more than 100 µM in the data set with HL-60; 3.6 µM in the data set with MOLM-13; 0.452 µM in data set [1]; 0.0011 µM in [2]; 4.3 µM with MV4-11. The compound further showed an inhibition constant Ki in data set [2] of less than 0.001 µM.

On to `CC[C@@H]1NC(=O)[C@H](CCCNC(=N)N)NC(=O)[C@](C)(NC(=O)C(C)C)CCCCN(C)C(=O)[C@@H](c2ccc(F)cc2)NC1=O.O=C(O)C(F)(F)F`, for which the concentration for half-maximal inhibition (IC50) in the data set on HL-60 was 60 µM; with MOLM-13 it was 16.2 µM; in [1], 0.138 µM; in data set [2] it was 0.0016 µM; in the data set with MV4-11, 5.2 µM. The half-life in [4], in data set [5] and in data set [6] was more than 1 h throughout. In [2], the Ki is less than 0.001 µM.
